Source: ChEMBL document CHEMBL1828580, “Tertiary amides with a five-membered heteroaromatic ring as new probes for the translocator protein” (Eur J Med Chem, 2011)
The source made the active and inactive calls. The rule behind the calls is not given here.

Experiments:
Translocator protein = Translocator protein (Rattus norvegicus, UniProt P16257); assay: Displacement of [3H]PK11195 from TSPO receptor in rat kidney membranes; type: cell membranes, Membrane
[1] = Antiproliferative activity against human U87MG cells assessed as cell viability at 1000 times Ki after 24 hrs by MTS assay relative to untreated control; type: functional, U-87MG ATCC
Method in brief: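 U87MG cells grown in RPMI with 10% FBS, glutamine, antibiotics and non-essential amino acids at 37 °C. […] MTS colorimetric read-out, expressed as % of DMSO-treated control (100%). Triplicate wells, 3 experiments, mean ± SEM.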

Rattus norvegicus = species: Rattus norvegicus; assay: Displacement of [3H]Ro15-1788 from CBR in rat cerebral cortex at 10 uM; type: tissue-based
Method in brief: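 Rat cerebral cortex membranes were washed free of endogenous GABA, then incubated with 0.4 nM [3H]Ro15-1788 for 90 min at 0 °C in 50 mM Tris-citrate pH 7.4. Compound was present at 10 μM and the result given as % inhibition of binding.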

U-87 MG [2] = assay: Induction of mitochondrial membrane depolarization in human U87MG cells assessed as increase in JC-1 monomer formation at 30 times Ki after 12 to 48 hrs by flow cytometric analysis; type: functional, cell-based; conditions: U-87MG ATCC
Method in brief: (§1)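 U87MG cells were exposed to compound at 30 times Ki, or to DMSO control, for 12, 24 or 48 h, with CCCP as positive control in each experiment. Collected cells were stained with JC-1 for 30 min at room temperature in the dark, then analysed by flow cytometry: aggregates in FL2, monomers in FL1, gated on forward/side scatter. Read-out was % of cells in the lower-right (depolarized) quadrant; three independent experiments.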

U-87 MG [3] = assay: Induction of mitochondrial membrane depolarization in human U87MG cells assessed as change in membrane potential at 30 times Ki after 48 hrs by flow cytometric analysis; type: functional, U-87MG ATCC; method in brief: as §1
U-87MG ATCC [4] = assay: Antiproliferative activity against human U87MG cells assessed as reduction in cell viability at 30 times Ki after 24 hrs by trypan blue exclusion assay
U-87MG ATCC [5] = assay: Antiproliferative activity against human U87MG cells assessed as reduction in cell viability at 30 times Ki after 48 hrs by trypan blue exclusion assay
U-87MG ATCC [6] = assay: Antiproliferative activity against human U87MG cells assessed as reduction in cell viability at 30 times Ki after 72 hrs by trypan blue exclusion assay
U-87MG ATCC [7] = assay: Antiproliferative activity against human U87MG cells assessed as reduction in cell viability at 150 times Ki after 24 hrs by trypan blue exclusion assay

Translocator protein, sequence (P16257 whole entry, looked up): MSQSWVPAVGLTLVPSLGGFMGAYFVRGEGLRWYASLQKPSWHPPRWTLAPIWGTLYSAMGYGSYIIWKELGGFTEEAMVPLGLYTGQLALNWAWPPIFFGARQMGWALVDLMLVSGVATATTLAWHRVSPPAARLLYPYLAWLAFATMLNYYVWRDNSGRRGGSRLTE

Row | Ki (Translocator protein) [nM] | Structure (SMILES) | also measured
1 | 620 | CCCCN(CCCC)C(=O)c1cc(-c2ccccc2)on1 | –
2 | 487 | CCCCN(CCCC)C(=O)Cc1coc(-c2ccc(C)cc2)n1 | –
3 | 651 | CCCCN(CCCC)C(=O)c1cc(-c2ccccc2)no1 | –
4 | 914 | CCCCCN(CCCCC)C(=O)c1nc(-c2ccccc2)no1 | –
5 | 613 | CCCCCN(CCCCC)C(=O)c1coc(-c2ccccc2)n1 | –
6 | 267 | CCCCN(CCCC)C(=O)Cc1nc(-c2ccc(Cl)cc2)no1 | –
7 | 51 | CCCCCN(CCCCC)C(=O)Cc1cc(-c2ccccc2)on1 | Activity [1]: 24.8%
8 | > 10000 | CCCN(CCC)C(=O)c1cc(-c2ccccc2)no1 | –
9 | 3400 | CCCN(CCC)C(=O)Cc1nc(-c2ccc(Cl)cc2)no1 | –
10 | 2700 | CCCCCCN(CCCCCC)C(=O)c1cc(-c2ccc(C)cc2)no1 | –
11 | 4190 | CCCCCCN(CCCCCC)C(=O)c1nc(-c2ccccc2)no1 | –
12 | 1700 | CCCN(CCC)C(=O)Cc1coc(-c2ccccc2)n1 | inhibition (Rattus norvegicus): < 25%
13 | 45 | CCCCCN(CCCCC)C(=O)Cc1coc(-c2ccc(Cl)cc2)n1 | Activity [1]: 72.6%
14 | > 10000 | CCCCN(C)C(=O)c1coc(-c2ccccc2)n1 | –
15 | 68 | CCCCCN(CCCCC)C(=O)Cc1coc(-c2ccc(C)cc2)n1 | Activity [1]: 5.3%
16 | > 10000 | CCCN(CCC)C(=O)c1cc(-c2ccc(Cl)cc2)on1 | –
17 | 177 | CCCCN(CCCC)C(=O)Cc1coc(-c2ccc(Cl)cc2)n1 | –
18 | 346 | CCCCN(CCCC)C(=O)Cc1coc(-c2ccccc2)n1 | inhibition (Rattus norvegicus): < 25%
19 | 133 | CCCCCN(CCCCC)C(=O)Cc1nc(-c2ccccc2)no1 | –
20 | > 10000 | CCCCN(C)C(=O)c1nc(-c2ccccc2)no1 | –
21 | 157 | CCCCCCN(CCCCCC)C(=O)Cc1coc(-c2ccc(F)cc2)n1 | –
22 | 5490 | CCN(Cc1ccccc1)C(=O)c1coc(-c2ccccc2)n1 | –
23 | > 10000 | CCCN(CCC)C(=O)c1nc(-c2ccccc2)no1 | –
24 | 379 | CCCCCN(CCCCC)C(=O)c1cc(-c2ccccc2)no1 | –
25 | > 10000 | CCN(CC)C(=O)c1coc(-c2ccccc2)n1 | –
26 | 942 | CCCN(CCC)C(=O)Cc1coc(-c2ccc(Cl)cc2)n1 | –

Row | Ki (Translocator protein) [nM] | Structure (SMILES) | also measured
27 | – | CCCCN(CCCC)C(=O)C(=O)c1c(-c2ccc(Cl)cc2)[nH]c2ccc(Cl)cc12 | Activity [1]: 76%
28 | 2200 | CCCN(CCC)C(=O)Cc1coc(-c2ccc(C)cc2)n1 | –
29 | 11 | CCCCCN(CCCCC)C(=O)Cc1coc(-c2ccc(F)cc2)n1 | Activity [1]: 98%
30 | 382 | CCCCCN(CCCCC)C(=O)c1cc(-c2ccccc2)on1 | –
31 | 257 | CCCCCN(CCCCC)C(=O)Cc1cc(-c2ccccc2)no1 | –
32 | > 10000 | CCCN(CCC)C(=O)c1cc(-c2ccccc2)on1 | –
33 | > 10000 | CCCN(CCC)C(=O)c1coc(-c2ccccc2)n1 | –
34 | 4340 | CCCN(CCC)C(=O)Cc1nc(-c2ccccc2)no1 | –
35 | 4600 | CCCCCCN(CCCCCC)C(=O)c1coc(-c2ccccc2)n1 | –
36 | 152 | CCCCCN(CCCCC)C(=O)Cc1nc(-c2ccc(Cl)cc2)no1 | –
37 | 489 | CCCCN(CCCC)C(=O)Cc1nc(-c2ccccc2)no1 | –
38 | > 10000 | CCN(CC)C(=O)c1nc(-c2ccccc2)no1 | –
39 | 88 | CCCCN(CCCC)C(=O)Cc1coc(-c2ccc(F)cc2)n1 | –
40 | 1630 | CCCN(CCC)C(=O)Cc1coc(-c2ccc(F)cc2)n1 | –
41 | 32 | CCCCCN(CCCCC)C(=O)Cc1coc(-c2ccccc2)n1 | inhibition (Rattus norvegicus): < 25%; Activity [1]: 9.3%; Activity (U-87 MG [2]): Active; Activity (U-87 MG [3]): 24%; Activity (U-87MG ATCC [4]): Active; Activity (U-87MG ATCC [5]): Active; Activity (U-87MG ATCC [6]): Active; Activity (U-87MG ATCC [7]): Active
42 | 3460 | CCCCN(CCCC)C(=O)c1coc(-c2ccccc2)n1 | –
43 | 151 | CCCCCCN(CCCCCC)C(=O)Cc1coc(-c2ccccc2)n1 | inhibition (Rattus norvegicus): < 25%
44 | 877 | CCCCCCN(CCCCCC)C(=O)Cc1coc(-c2ccc(C)cc2)n1 | –
45 | 772 | CCCCN(CCCC)C(=O)c1nc(-c2ccccc2)no1 | –
46 | > 10000 | CCCCCCN(CCCCCC)C(=O)c1cc(-c2ccc(Cl)cc2)on1 | –
47 | 4870 | CCN(Cc1ccccc1)C(=O)c1nc(-c2ccccc2)no1 | –
48 | 704 | CCCCCCN(CCCCCC)C(=O)Cc1coc(-c2ccc(Cl)cc2)n1 | –
49 | 5800 | CCCCCCN(CCCCCC)C(=O)c1cc(-c2ccccc2)on1 | –
50 | 7000 | CCCCCCN(CCCCCC)C(=O)c1cc(-c2ccccc2)no1 | –
51 | 3200 | CCCCCCN(CCCCCC)C(=O)Cc1nc(-c2ccc(Cl)cc2)no1 | –
52 | 1100 | CCCCCCN(CCCCCC)C(=O)Cc1nc(-c2ccccc2)no1 | –
